Data from ChEMBL document CHEMBL4373727, “Thienopyrimidinone Derivatives That Inhibit Bacterial tRNA (Guanine37-N1)-Methyltransferase (TrmD) by Restructuring the Active Site with a Tyrosine-Flipping Mechanism” (J Med Chem, 2019).

Tests used:
[1] = target: T1, tRNA (guanine-N(1)-)-methyltransferase (Mycobacterium tuberculosis (strain ATCC 25618 / H37Rv)) (UniProt P9WFY7); assay: Binding affinity to full length Mycobacterium tuberculosis tRNA (guanine(37)-N1)-methyltransferase expressed in Escherichia coli BL21 (DE3) assessed as dissociation rate constant by surface plasmon resonance assay
T1 sequence (whole entry): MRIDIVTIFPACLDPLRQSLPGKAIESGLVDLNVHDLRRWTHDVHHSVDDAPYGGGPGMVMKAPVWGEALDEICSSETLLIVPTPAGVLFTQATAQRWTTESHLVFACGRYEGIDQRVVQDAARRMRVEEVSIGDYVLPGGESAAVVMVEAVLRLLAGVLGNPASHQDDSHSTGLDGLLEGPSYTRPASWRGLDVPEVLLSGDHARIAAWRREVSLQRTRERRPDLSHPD
Method in brief: (§1)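 SPR at 25 °C. His-tagged TrmD (50 μg/mL) captured on an anti-His antibody surface (about 2200 RU), with a blank reference cell. Buffer: 50 mM Tris-HCl pH 8, 150 mM NaCl, 1 mM MgCl2, 1 mM DTT, 0.05% Tween-20. Analyte in 2-fold dilutions, injected lowest to highest at 30 μL/min, 30 s contact, 240 s dissociation. KD from steady-state affinity fit.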

[2] = target: T2, tRNA (guanine-N(1)-)-methyltransferase (Mycobacterium tuberculosis (strain ATCC 25618 / H37Rv), UniProt P9WFY7); assay: Binding affinity to full length Mycobacterium tuberculosis tRNA (guanine(37)-N1)-methyltransferase expressed in Escherichia coli BL21 (DE3) by surface plasmon resonance assay; method in brief: as §1
T2 sequence (P9WFY7 whole entry): T1 sequence (whole entry)

[3] = target: T3, tRNA (guanine-N(1)-)-methyltransferase (Pseudomonas aeruginosa (strain ATCC 15692 / DSM 22644 / CIP 104116 / JCM14847 / LMG 12228 / 1C / PRS 101 / PAO1)) (UniProt Q9HXQ1); assay: Binding affinity to Pseudomonas aeruginosa tRNA (guanine(37)-N1)-methyltransferase (Leu5 to Asp25 residues) expressed in Escherichia coli BL21 (DE3) Rosetta T1R cells assessed as dissociation rate constant by surface plasmon resonance assay; method in brief: as §1
T3 sequence (whole entry): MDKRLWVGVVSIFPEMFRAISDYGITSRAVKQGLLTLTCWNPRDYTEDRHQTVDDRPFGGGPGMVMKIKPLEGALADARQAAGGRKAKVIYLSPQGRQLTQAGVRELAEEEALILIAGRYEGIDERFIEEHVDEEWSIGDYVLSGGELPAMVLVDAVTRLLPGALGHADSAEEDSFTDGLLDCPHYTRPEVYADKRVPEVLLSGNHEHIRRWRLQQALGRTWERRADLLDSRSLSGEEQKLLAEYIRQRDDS

[4] = target: T4, tRNA (guanine-N(1)-)-methyltransferase (Pseudomonas aeruginosa (strain ATCC 15692 / DSM 22644 / CIP 104116 / JCM14847 / LMG 12228 / 1C / PRS 101 / PAO1), UniProt Q9HXQ1); assay: Binding affinity to Pseudomonas aeruginosa tRNA (guanine(37)-N1)-methyltransferase (Leu5 to Asp25 residues) expressed in Escherichia coli BL21 (DE3) Rosetta T1R cells by surface plasmon resonance assay; method in brief: as §1
T4 sequence (Q9HXQ1 whole entry): T3 sequence (whole entry)

[5] = target: T1, tRNA (guanine-N(1)-)-methyltransferase (Mycobacterium tuberculosis (strain ATCC 25618 / H37Rv)); assay: Binding affinity to full length Mycobacterium tuberculosis tRNA (guanine(37)-N1)-methyltransferase expressed in Escherichia coli BL21 (DE3) assessed as association rate constant by surface plasmon resonance assay; method in brief: as §1
[6] = target: T5, tRNA (guanine-N(1)-)-methyltransferase (Staphylococcus aureus (strain NCTC 8325 / PS 47)) (UniProt Q2FZ43); assay: Binding affinity to full length Staphylococcus aureus tRNA (guanine(37)-N1)-methyltransferase expressed in Escherichia coli BL21 (DE3) assessed as association rate constant by surface plasmon resonance assay; method in brief: as §1
T5 sequence (whole entry): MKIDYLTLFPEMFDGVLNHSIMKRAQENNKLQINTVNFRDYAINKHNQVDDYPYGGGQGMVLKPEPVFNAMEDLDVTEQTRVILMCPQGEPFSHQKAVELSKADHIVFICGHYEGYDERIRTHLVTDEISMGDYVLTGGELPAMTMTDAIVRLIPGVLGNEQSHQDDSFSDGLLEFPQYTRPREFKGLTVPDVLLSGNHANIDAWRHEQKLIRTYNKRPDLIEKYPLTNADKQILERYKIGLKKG

[7] = target: T5, tRNA (guanine-N(1)-)-methyltransferase (Staphylococcus aureus (strain NCTC 8325 / PS 47)); assay: Binding affinity to full length Staphylococcus aureus tRNA (guanine(37)-N1)-methyltransferase expressed in Escherichia coli BL21 (DE3) assessed as dissociation rate constant by surface plasmon resonance assay; method in brief: as §1
[8] = target: T6, tRNA (guanine-N(1)-)-methyltransferase (Staphylococcus aureus (strain NCTC 8325 / PS 47), UniProt Q2FZ43); assay: Binding affinity to full length Staphylococcus aureus tRNA (guanine(37)-N1)-methyltransferase expressed in Escherichia coli BL21 (DE3) by surface plasmon resonance assay; method in brief: as §1
T6 sequence (Q2FZ43 whole entry): T5 sequence (whole entry)

[9] = target: T3, tRNA (guanine-N(1)-)-methyltransferase (Pseudomonas aeruginosa (strain ATCC 15692 / DSM 22644 / CIP 104116 / JCM14847 / LMG 12228 / 1C / PRS 101 / PAO1)); assay: Binding affinity to Pseudomonas aeruginosa tRNA (guanine(37)-N1)-methyltransferase (Leu5 to Asp25 residues) expressed in Escherichia coli BL21 (DE3) Rosetta T1R cells assessed as thermal stabilization of protein by measuring change in melting temperature at 2 mM by SYPRO orange based thermal shift assay
Method in brief: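 Thermal shift: 4 μM TrmD with 5× SYPRO Orange and ligand in 50 mM Tris-HCl pH 8, 150 mM NaCl, 1 mM MgCl2, 1 mM DTT, 0.05% Tween-20. Buffer-only control. Heated from 25 to 95 °C in a real-time PCR instrument, and Tm taken as the unfolding midpoint. Ligand levels: SAH 2 mM, inhibitors 0.1 mM.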

[10] = target: T3, tRNA (guanine-N(1)-)-methyltransferase (Pseudomonas aeruginosa (strain ATCC 15692 / DSM 22644 / CIP 104116 / JCM14847 / LMG 12228 / 1C / PRS 101 / PAO1)); assay: Binding affinity to Pseudomonas aeruginosa tRNA (guanine(37)-N1)-methyltransferase (Leu5 to Asp25 residues) expressed in Escherichia coli BL21 (DE3) Rosetta T1R cells assessed as association rate constant by surface plasmon resonance assay; method in brief: as §1

## Nc1ncnc2c1ncn2[C@@H]1O[C@H](CSCC[C@H](N)C(=O)O)[C@@H](O)[C@H]1O [S-ADENOSYLHOMOCYSTEINE]
[1]
  Kdiss: 0.0775 s⁻¹
[2]
  Kd: 10.1 µM
[3]
  Kdiss: 0.326 s⁻¹
[4]
  Kd: 5.9 µM
[5]
  Ka: 7700 M⁻¹ s⁻¹
[6]
  Ka: 279000 M⁻¹ s⁻¹
[7]
  Kdiss: 0.92 s⁻¹
[8]
  Kd: 3.3 µM
[9]
  ΔTm: 4 to 29 °C
[10]
  Ka: 55500 M⁻¹ s⁻¹
